Bioassay records deposited in PubChem by Johns Hopkins Ion Channel Center.
Shown are actives, neighbours in structure and some others; about 3.5% of the full set was active somewhere.
MrgX1 allo act = allosterically activates human MrgX1 receptor signaling | Q96LB2 | MrgX1-HEK293, Fluo-4 calcium flux, FDSS; active compounds read high | B-score at 10 µM | actives 0.63% (n = 310,000) | AID 588675;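 active = plate-corrected calcium response at least 3 library SD above typical, normal starting fluorescence, not activating the receptor alone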;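 note: compound read alongside a low EC10 to EC30 dose of BAM8-22 agonist; peak minus trough fluorescence over baseline measured at the second addition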
Target sequence (Q96LB2 whole entry, looked up): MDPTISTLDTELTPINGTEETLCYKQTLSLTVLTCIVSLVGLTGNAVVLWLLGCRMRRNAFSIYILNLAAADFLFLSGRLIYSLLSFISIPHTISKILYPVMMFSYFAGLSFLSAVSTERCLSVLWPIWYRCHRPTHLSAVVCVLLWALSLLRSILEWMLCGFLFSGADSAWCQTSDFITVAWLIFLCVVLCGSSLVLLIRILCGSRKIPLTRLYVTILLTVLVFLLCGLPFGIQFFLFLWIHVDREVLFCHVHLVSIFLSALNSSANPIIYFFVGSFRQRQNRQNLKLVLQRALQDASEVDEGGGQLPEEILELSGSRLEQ
MrgX1 antag = human MrgX1 receptor antagonism, primary screen; Q96LB2; MRGX1-HEK293 calcium flux, Fluo-4, BAM8-22 antagonism; active compounds read low; B-score at 10 µM; actives 1.3% (n = 310,000); AID 588676;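 active = calcium-response B-score plate-corrected more than 3 library SD below zero, starting fluorescence within 5 deviations, no agonist response on first addition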;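 note: peak minus trough fluorescence over baseline after final BAM8-22 challenge near maximal dose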
RGS4 act = potentiators or activators of RGS4; HEK293 M3R/inducible RGS4, carbachol calcium flux Fluo4; active compounds read low; B-score at 10 µM; actives 0.92% (n = 310,000); AID 463111;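 active = B-score of the integrated calcium signal more than 4 SD below the library mean, with starting fluorescence not abnormally high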;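 note: negative B-score means reduced calcium response which marks RGS4 activation or potentiation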
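Test system: HEK293 cells with stable M3R and inducible RGS4; also added: carbachol at ECmax as muscarinic agonist stimulus; schedule: dye loading 30 min 37 °C, buffer rest 30 min RT; technique: kinetic calcium fluorescence imaging with Fluo4-AM dye, 2 µM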
RGS4 inh = inhibitors of human RGS4; P49798; HEK293 M3R/RGS4 inducible, Fluo-4 calcium flux; active compounds read high; triggered by carbachol at its EC20; B-score at 10 µM; actives 0.45% (n = 310,000); AID 463165;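 active = B-score, a plate-corrected calcium signal, over three deviations above library mean, with baseline fluorescence within five deviations of library mean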;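 note: RGS4 expression induced by doxycycline in cells with stable M3 receptor; B-score is computed from the integrated fluorescence ratio over baseline after carbachol; higher B-score means a larger calcium signal and so more RGS4 inhibition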
Target sequence (P49798 whole entry, looked up): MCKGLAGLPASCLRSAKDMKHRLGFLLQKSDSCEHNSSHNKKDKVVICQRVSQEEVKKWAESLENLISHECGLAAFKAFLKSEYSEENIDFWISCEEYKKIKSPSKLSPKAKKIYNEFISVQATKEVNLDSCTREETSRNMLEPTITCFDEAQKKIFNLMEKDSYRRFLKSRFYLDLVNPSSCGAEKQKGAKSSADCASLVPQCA
MrgX1 agonist = activates human MrgX1 receptor signaling; Q96LB2; MrgX1-HEK293 cells, Fluo-4 calcium fluorescence, agonist mode; active compounds read high; B-score at 10 µM; actives 0.44% (n = 310,000);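 active = calcium response B-score plate-corrected fluorescence ratio at least 3 library SD, with starting fluorescence B-score inside 5 SD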
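System: HEK293 cells stably expressing human MrgX1 receptor; Dosing: test compound in the initial addition of three; Schedule: overnight plating, then 30 min 37 °C plus 30 min room-temperature dye loading; Detection: kinetic calcium dye fluorescence, Fluo-4 NW; Controls: per-plate positive and negative controls for Z′ factor.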
MrgX1 ant reconf = human MrgX1 receptor antagonism, re-confirmation screen. shares compounds with MrgX1 antag. actives 19% (n = 2,300). MrgX1-HEK293, BAM8-22 calcium flux, Fluo-4; active compounds read low. remaining BAM8-22 calcium response % of control (active compounds read low), % at 10 µM. AID 602420;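 active = remaining agonist calcium response no higher than 100% minus 3 SD of agonist-only control wells, with starting fluorescence near control levels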;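 note: agonist BAM8-22 given at a near maximal EC90 to ECmax level; peak minus minimum fluorescence divided by baseline after agonist addition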
HEK293 Ca flux = MrgX1 antagonist counter-screen hit in parental HEK293 cells | shares compounds with MrgX1 antag | Fluo-4 calcium fluorescence, FDSS | fluorescence ratio F(max-min)/F0 at 10 µM | actives 2% (n = 4,000);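 active = duplicate-averaged calcium fluorescence ratio at least three times the standard deviation of buffer wells, a nonspecific response in parental cells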
HEK293 Ca counter = MrgX1 allosteric activator counter-screen hit in parental HEK293 cells | fluorescence ratio F(max-min)/F0 at 10 µM | actives 0.4% (n = 4,000) | shares compounds with MrgX1 antag | parental HEK293 calcium flux, Fluo-4 fluorescence ratio; active compounds read high;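 active = calcium fluorescence ratio, averaged over duplicates, at least 3 SD of the buffer-well ratio, meaning a nonspecific response in receptor-free cells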;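 note: untransfected parental HEK293 lacking MrgX1 used as counterscreen for MrgX1 allosteric activators; fluorescence change taken during the second addition on a kinetic imager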
HEK293 Ca cntr2 = counter-screen for MrgX1 activators: effect in parental HEK293 cells. shares compounds with MrgX1 antag. Fluo-4 calcium fluorescence (FDSS); active compounds read high. actives 8.7% (n = 4,000). fluorescence ratio F(max-min)/F0 at 10 µM;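 active = calcium fluorescence ratio at least three times the spread of buffer wells, meaning a non-specific response in parental cells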
* hit, by the source's call.

Results for CC#CC(=O)NCC1(N(C)Cc2ccccc2)Cc2ccccc2C1 ?
MrgX1 allo act: inactive; MrgX1 antag: inactive; RGS4 act: inactive; RGS4 inh: inactive; MrgX1 agonist: inactive

Results for CC1=CC(C)(C)N2C(=O)C3(C(C#N)=C(N)OC4=C3C(=O)CCC4)c3c(C)c(C)cc1c32 (stereo not given) ?
MrgX1 allo act: inactive; MrgX1 antag: inactive; RGS4 act: inactive; RGS4 inh: inactive; MrgX1 agonist: inactive

Results for CCC(C(=O)Nc1c2c(nn1C(C)(C)C)CS(=O)(=O)C2)c1ccccc1 (stereo not given) ?
MrgX1 allo act: inactive; MrgX1 antag: -8.1*; RGS4 act: inactive; RGS4 inh: inactive; MrgX1 agonist: inactive; MrgX1 ant reconf: inactive; HEK293 Ca flux: inactive; HEK293 Ca counter: inactive; HEK293 Ca cntr2: inactive

How did Cc1nc2nc(C)c(NS(=O)(=O)c3ccc(C4CCCCC4)cc3)c(=O)n2[nH]1 do in these assays?
MrgX1 allo act: inactive; MrgX1 antag: inactive; RGS4 act: inactive; RGS4 inh: inactive; MrgX1 agonist: inactive

Results for Cc1ccc(SCCNC(=O)c2ccc([N+](=O)[O-])c(C)c2)cc1 ?
MrgX1 allo act: inactive; MrgX1 antag: inactive; RGS4 act: inactive; RGS4 inh: inactive; MrgX1 agonist: inactive

Results for CC1CCCN(C(=O)Cn2nnc(-c3ccc(S(C)(=O)=O)cc3)n2)C1 (stereo not given) ?
MrgX1 allo act: inactive; MrgX1 antag: inactive; RGS4 act: inactive; RGS4 inh: inactive; MrgX1 agonist: inactive

How did CC/C(=N\NC(=O)c1ccncc1)C12CC3CC(CC(C3)C1)C2 do in these assays?
MrgX1 allo act: inactive; MrgX1 antag: inactive; RGS4 act: inactive; RGS4 inh: inactive; MrgX1 agonist: inactive

What do the screens show for `O=C(O)c1ccc(S(=O)(=O)c2ccc3c(c2)C(=O)N(NC(=O)c2cccnc2)C3=O)cc1`?
MrgX1 allo act: inactive; MrgX1 antag: inactive; RGS4 act: inactive; RGS4 inh: inactive; MrgX1 agonist: inactive

Results for Cc1ccc(CNC(=O)N[C@@H](Cc2ccccc2)C(=O)O)cc1 ?
MrgX1 allo act: inactive; MrgX1 antag: -7.2*; RGS4 act: inactive; RGS4 inh: inactive; MrgX1 agonist: inactive; MrgX1 ant reconf: inactive; HEK293 Ca flux: inactive; HEK293 Ca counter: inactive; HEK293 Ca cntr2: inactive

What do the screens show for `O=C(NCC(c1ccco1)N1CCc2ccccc2C1)C(=O)Nc1ccc(F)cc1F` (stereo not given)?
MrgX1 allo act: inactive; MrgX1 antag: -5.8*; RGS4 act: inactive; RGS4 inh: inactive; MrgX1 agonist: inactive; MrgX1 ant reconf: inactive; HEK293 Ca flux: inactive; HEK293 Ca counter: inactive; HEK293 Ca cntr2: inactive

What do the screens show for `Cc1c(C(=O)N(C)C)c2cc(Cl)ccc2n1O`?
MrgX1 allo act: inactive; MrgX1 antag: -5*; RGS4 act: inactive; RGS4 inh: inactive; MrgX1 agonist: inactive; MrgX1 ant reconf: inactive; HEK293 Ca flux: inactive; HEK293 Ca counter: inactive; HEK293 Ca cntr2: inactive

Results for CCCN(CCC)S(=O)(=O)c1ccc(C(=O)Nc2nc3c(s2)CCc2ccccc2-3)cc1 ?
MrgX1 allo act: inactive; MrgX1 antag: -5.2*; RGS4 act: inactive; RGS4 inh: inactive; MrgX1 agonist: inactive; MrgX1 ant reconf: inactive; HEK293 Ca flux: inactive; HEK293 Ca counter: inactive; HEK293 Ca cntr2: inactive

What do the screens show for `Nc1ncnc2c1ncn2CCN1CCCCC1`?
MrgX1 allo act: inactive; MrgX1 antag: -5.7*; RGS4 act: inactive; RGS4 inh: inactive; MrgX1 agonist: inactive; MrgX1 ant reconf: inactive; HEK293 Ca flux: inactive; HEK293 Ca counter: inactive; HEK293 Ca cntr2: inactive
